The source made the active and inactive calls. No cut-off for these calls is given here.
Legend:
Danio rerio [1] = species: Danio rerio; assay: Antimelanogenic activity against zebrafish embryo assessed as whitening efficacy at 10 uM; format: functional, organism-based
Danio rerio [2] = species: Danio rerio; assay: Antimelanogenic activity against zebrafish embryo assessed as whitening efficacy; format: functional, organism-based
Outline: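 Synchronized zebrafish embryos were treated with compound and scored for pigmentation. Controls received 0.1% DMSO or 0.2 mM PTU.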

HMV-2 cell line [3] = assay: Antimelanogenic activity against human HMVII cells assessed as change in melanin colour from black to brown; format: functional, cell-based
HMV-2 cell line [4] = assay: Antimelanogenic activity against human HMVII cells assessed as melanin content in cell lysate at 1 uM relative to control; format: functional
Outline: (§1)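 Human melanoma HMV-II cells were exposed to compound at 1, 10 or 20 µM. Melanin was pelleted from cell lysates, and total melanin content was expressed relative to the DMSO-treated control.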

HMV-2 cell line [5] = assay: Antimelanogenic activity against human HMVII cells assessed as melanin content in cell lysate at 10 uM relative to control; format: functional; outline: as §1
HMV-2 cell line [6] = assay: Antimelanogenic activity against human HMVII cells assessed as melanin content in cell lysate at 20 uM relative to control; format: functional; outline: as §1
HMV-2 cell line [7] = assay: Antimelanogenic activity against human HMVII cells assessed as reduction in TRP1 mRNA level at 1 to 20 uM measured after 24 hrs by RT-PCR analysis; format: functional, cell-based
Outline: (§2)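 HMV-II melanoma cells were treated with compound for 24 h. MITF, TRP-1 and TRP-2 mRNA levels were then quantified by real-time RT-PCR.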

HMV-2 cell line [8] = assay: Antimelanogenic activity against human HMVII cells assessed as reduction in melanin content in cell lysate; format: functional, cell-based; outline: as §1
HMV-2 cell line [9] = assay: Antimelanogenic activity against human HMVII cells assessed as reduction in TRP2 mRNA level at 1 to 20 uM measured after 24 hrs by RT-PCR analysis; format: functional, cell-based; outline: as §2
HMV-2 cell line [10] = assay: Antimelanogenic activity against human HMVII cells assessed as reduction in MITF mRNA level at 1 to 20 uM measured after 24 hrs by RT-PCR analysis; format: functional, cell-based; outline: as §2
HMV-2 cell line [11] = assay: Antimelanogenic activity against human HMVII cells assessed as reduction in tyrosinase mRNA level at 10 to 20 uM measured after 24 hrs by RT-PCR analysis; format: functional, cell-based
HMV-2 cell line [12] = assay: Cytotoxicity against human HMVII cells assessed as decrease in cell survival at 20 uM measured after 5 days by Cytox-reagent based relative to control; details: hmv-2, 120 h
Outline: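 HMV-II cells were seeded at 7,500 cells/well and cultured 24 h, then exposed to compound for 5 days. Viability was read with CytoX reagent.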

[13] = Toxicity against human eye assessed as effect on tissue viability up to 50 uM measured after 30 mins by MTT assay; format: tissue-based; details: 0.5 h
Outline: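 Reconstructed human ocular tissue (Neoderm-CD) was exposed to compound up to 50 µM and stained with MTT (1 mg/mL) for 30 min. Formazan was extracted with isopropanol and absorbance read at 570 nm.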

[14] = Toxicity against human skin assessed as effect on tissue viability up to 50 uM measured after 3 hrs by MTT assay
HMV-2 cell line [15] = assay: Antimelanogenic activity against human HMVII cells assessed as melanin content in cell lysate at 100 uM relative to control; format: functional
Outline: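 HMV-II human melanoma cells were cultured for 5 days with test sample or DMSO. Melanin pellets were collected from cell lysates, and total melanin content was expressed relative to the DMSO control.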

Row | SMILES | Activity (Danio rerio [1]) | other results
1 | Fc1ccccc1Sc1nccc2ccccc12 | Active | –
2 | c1ccc(Sc2nccc3ccccc23)nc1 | Active | –
3 | c1ccc2c(Sc3nccc4ccccc34)nccc2c1 | Active | –
4 | c1ccc2c(Sc3nc4ccccc4s3)nccc2c1 | inactive | –
5 | Fc1ccc(Sc2nccc3ccccc23)cc1 | Active | Activity (Danio rerio [2]): Dose-dependent effect; Activity (HMV-2 cell line [3]): Active; Activity (HMV-2 cell line [4]): 67.6%; Activity (HMV-2 cell line [5]): 31.3%; Activity (HMV-2 cell line [6]): 14.6%; inhibition (HMV-2 cell line [7]): Active; Activity (HMV-2 cell line [8]): Dose-dependent effect; inhibition (HMV-2 cell line [9]): Active; inhibition (HMV-2 cell line [10]): Active; inhibition (HMV-2 cell line [11]): Active; Activity (HMV-2 cell line [12]): < 10%; Activity [13]: Non-Toxic; Activity [14]: Non-Toxic
6 | c1cnc(Sc2nccc3ccccc23)nc1 | Active | –
7 | c1ccc(Sc2nccc3ccccc23)cc1 | Active | Activity (Danio rerio [2]): Dose-dependent effect
8 | Fc1ccc(Sc2nccc3ccccc23)c(F)c1 | Active | –
9 | Cc1ccc(Sc2nccc3ccccc23)cc1 | Active | –
10 | Fc1ccc(Sc2ncnc3c(Br)csc23)cc1 | Active | Activity (Danio rerio [2]): Dose-dependent effect
11 | Fc1ccc(Oc2nccc3ccccc23)cc1 | inactive | –
12 | Fc1ccc(Sc2ncnc3[nH]cnc23)cc1 | inactive | –
13 | Fc1ccc(Sc2[nH]cnc3nccc2-3)cc1 | Active | –
14 | Fc1ccc(Sc2ncnc3cc[nH]c23)cc1 | Active | –
15 | Nc1ccc(Sc2nccc3ccccc23)cc1 | Active | –
16 | c1ccc2c(Sc3nc4ccccc4[nH]3)nccc2c1 | Active | –
17 | CCOC(=O)c1ccc(Sc2nccc3ccccc23)cc1 | Active | –
18 | OC[C@H]1O[C@@H](Oc2ccc(O)cc2)[C@H](O)[C@@H](O)[C@@H]1O [ARBUTIN] | – | Activity (HMV-2 cell line [15]): 85.6%
19 | Fc1ccc(Nc2nccc3ccccc23)cc1 | inactive | –
20 | FC(F)(F)c1ccc(Sc2nccc3ccccc23)cc1 | inactive | –
21 | O=c1cc(CO)occ1O [KOJIC ACID] | – | Activity (HMV-2 cell line [15]): 45.9%
22 | Clc1ccc(Sc2nccc3ccccc23)cc1 | Active | –

— ChEMBL document CHEMBL4619757, “Identification of new arylsulfide derivatives as anti-melanogenic agents in a zebrafish model” (Bioorg Med Chem Lett, 2020)
